ChEMBL document CHEMBL4014269, “Antibacterial and Hypoglycemic Diterpenoids from Salvia chamaedryoides” (J Nat Prod, 2017)
Converted amounts (≈) assume the structure as drawn. The source made the active and inactive calls. No cut-off for these calls is given here.

Legend:
Staphylococcus aureus [1] = assay: Antibacterial activity against methicillin-resistant Staphylococcus aureus isolate MB 9 after 24 hrs by microdilution assay; assay type: functional; settings: isolate MB 9, 24 h
How it was run: (§1)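 Clinical isolates from various clinical specimens, identified by standard procedures and kept in a hospital microbiology laboratory collection. The MIC was read by broth microdilution, following a method described in earlier work.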

Staphylococcus aureus [2] = assay: Antibacterial activity against methicillin-resistant Staphylococcus aureus isolate MB 10 after 24 hrs by microdilution assay; assay type: functional; settings: isolate MB 10, 24 h; how it was run: as §1
Staphylococcus aureus [3] = assay: Antibacterial activity against methicillin-resistant Staphylococcus aureus isolate MB 18 after 24 hrs by microdilution assay; assay type: functional; settings: isolate MB 18, 24 h; how it was run: as §1
Staphylococcus aureus [4] = assay: Antibacterial activity against methicillin-sensitive Staphylococcus aureus isolate MB 21 after 24 hrs by microdilution assay; assay type: functional; settings: isolate MB 21, 24 h
How it was run: (§2)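 Clinical isolates from a hospital microbiology collection, identified by standard procedures; MICs by broth microdilution.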

[5] = system: Staphylococcus epidermidis; assay: Antibacterial activity against methicillin-resistant Staphylococcus epidermidis isolate MB 20 after 24 hrs by microdilution assay; assay type: functional; settings: isolate MB 20, 24 h; how it was run: as §1
[6] = system: Staphylococcus epidermidis; assay: Antibacterial activity against methicillin-resistant Staphylococcus epidermidis isolate MB 26 after 24 hrs by microdilution assay; assay type: functional; settings: isolate MB 26, 24 h; how it was run: as §1
[7] = system: Staphylococcus epidermidis; assay: Antibacterial activity against methicillin-resistant Staphylococcus epidermidis isolate MB 64 after 24 hrs by microdilution assay; assay type: functional; settings: isolate MB 64, 24 h; how it was run: as §1
[8] = system: Staphylococcus epidermidis; assay: Antibacterial activity against methicillin-sensitive Staphylococcus epidermidis isolate MB 65 after 24 hrs by microdilution assay; assay type: functional; settings: isolate MB 65, 24 h; how it was run: as §2
Enterococcus faecalis [9] = assay: Antibacterial activity against vancomycin-resistant Enterococcus faecalis isolate MB 1 after 24 hrs by microdilution assay; assay type: functional; settings: isolate MB 1, 24 h; how it was run: as §1
Enterococcus faecalis [10] = assay: Antibacterial activity against Enterococcus faecalis isolate MB 3 after 24 hrs by microdilution assay; assay type: functional; settings: isolate MB 3, 24 h; how it was run: as §2
Enterococcus faecalis [11] = assay: Antibacterial activity against vancomycin-resistant Enterococcus faecalis isolate MB 49 after 24 hrs by microdilution assay; assay type: functional; settings: isolate MB 49, 24 h; how it was run: as §1
Enterococcus faecalis [12] = assay: Antibacterial activity against vancomycin-resistant Enterococcus faecalis isolate MB 51 after 24 hrs by microdilution assay; assay type: functional; settings: isolate MB 51, 24 h; how it was run: as §1
Enterococcus faecium [13] = assay: Antibacterial activity against vancomycin-resistant Enterococcus faecium isolate MB 2 after 24 hrs by microdilution assay; assay type: functional; settings: isolate MB 2, 24 h; how it was run: as §1
Enterococcus faecium [14] = assay: Antibacterial activity against vancomycin-resistant Enterococcus faecium isolate MB 23 after 24 hrs by microdilution assay; assay type: functional; settings: isolate MB 23, 24 h; how it was run: as §1
Enterococcus faecium [15] = assay: Antibacterial activity against vancomycin-resistant Enterococcus faecium isolate MB 50 after 24 hrs by microdilution assay; assay type: functional; settings: isolate MB 50, 24 h; how it was run: as §1
Enterococcus faecium [16] = assay: Antibacterial activity against Enterococcus faecium isolate MB 55 after 24 hrs by microdilution assay; assay type: functional; settings: isolate MB 55, 24 h; how it was run: as §1
Escherichia coli = assay: Antibacterial activity against Escherichia coli isolate MB 123 after 24 hrs by microdilution assay; assay type: functional; how it was run: as §1
Proteus mirabilis = assay: Antibacterial activity against Proteus mirabilis isolate MB 14 after 24 hrs by microdilution assay; assay type: functional; how it was run: as §1
Moraxella catarrhalis = assay: Antibacterial activity against Moraxella catarrhalis isolate MB 15 after 24 hrs by microdilution assay; assay type: functional; how it was run: as §1
Klebsiella pneumoniae = assay: Antibacterial activity against Klebsiella pneumoniae isolate MB 11 after 24 hrs by microdilution assay; assay type: functional; how it was run: as §1
Candida albicans = assay: Antifungal activity against Candida albicans isolate MB 31 after 48 hrs by microdilution assay; assay type: functional; how it was run: as §1
Nakaseomyces glabratus = assay: Antifungal activity against Candida glabrata isolate MB 8 after 48 hrs by microdilution assay; assay type: functional; how it was run: as §1
[17] = target: Alpha-amylase (Sus scrofa); assay: Inhibition of alpha-amylase (hog pancreas) using starch as substrate preincubated for 10 mins followed by substrate addition measured after 10 mins by dinitrosalicylic acid color reagent based assay
[18] = target: alpha-glucosidase (Saccharomyces cerevisiae); assay: Inhibition of alpha-glucosidase (Saccharomyces cerevisiae) using 4-nitrophenyl alpha-D-glucopyranoside as substrate after 10 mins

Structure (SMILES) | MIC (Staphylococcus aureus [1]) [mg/L] | MIC (Staphylococcus aureus [2]) [mg/L] | MIC (Staphylococcus aureus [3]) [mg/L] | MIC (Staphylococcus aureus [4]) [mg/L] | MIC [5] [mg/L] | MIC [6] [mg/L] | MIC [7] [mg/L] | MIC [8] [mg/L] | MIC (Enterococcus faecalis [9]) | MIC (Enterococcus faecalis [10]) | MIC (Enterococcus faecalis [11]) | MIC (Enterococcus faecalis [12]) | MIC (Enterococcus faecium [13]) [µM] | MIC (Enterococcus faecium [14]) | MIC (Enterococcus faecium [15]) | MIC (Enterococcus faecium [16]) | Activity (Escherichia coli) | Activity (Proteus mirabilis) | Activity (Moraxella catarrhalis) | Activity (Klebsiella pneumoniae) | other results
C[C@]12C[C@H](c3ccoc3)OC(=O)[C@]1(O)[C@H](O)C[C@@]13COC(=O)C1=CCC[C@@H]32 | > 128 | > 128 | > 128 | > 128 | > 128 | > 128 | > 128 | > 128 | 171 µM | 342 µM | 171 µM | 85.5 µM | 171 (≈ 64.1 µg/mL) | 342 µM | 171 µM | 342 µM | inactive | inactive | inactive | inactive | Activity (Candida albicans): inactive; Activity (Nakaseomyces glabratus): inactive
CC(C)c1cc2c(c(O)c1O)[C@@]13CCCC(C)(C)[C@@H]1[C@H](OC3=O)C2=O | > 128 | > 128 | > 128 | > 128 | > 128 | > 128 | > 128 | > 128 | 186 µM | 93 µM | 186 µM | 93 µM | 186 (≈ 64.1 µg/mL) | 93 µM | 93 µM | 186 µM | inactive | inactive | inactive | inactive | Activity (Candida albicans): inactive; Activity (Nakaseomyces glabratus): inactive
CC(=O)O[C@H](C[C@@]1(C)[C@H](C)[C@H](O[C@@H]2O[C@H](CO)[C@@H](O)C(=O)[C@H]2O)C[C@@]23COC(=O)C2=CCC[C@@H]31)c1ccoc1 | > 128 | > 128 | > 128 | > 128 | > 128 | > 128 | > 128 | > 128 | 234 µM | 117 µM | 234 µM | 117 µM | 234 (≈ 128 µg/mL) | > 128 mg/L | 234 µM | > 128 mg/L | inactive | inactive | inactive | inactive | Activity (Candida albicans): inactive; Activity (Nakaseomyces glabratus): inactive
C[C@]12C[C@H](c3ccoc3)OC(=O)[C@@H]1[C@H](O)C[C@]13COC(=O)C1=CC=C[C@@H]32 | > 128 | > 128 | > 128 | > 128 | > 128 | > 128 | > 128 | > 128 | > 128 mg/L | > 128 mg/L | > 128 mg/L | > 128 mg/L | 359 (≈ 128 µg/mL) | > 128 mg/L | 359 µM | > 128 mg/L | inactive | inactive | inactive | inactive | Activity (Candida albicans): inactive; Activity (Nakaseomyces glabratus): inactive
C[C@]12C[C@H](c3ccoc3)OC(=O)[C@@]1(O)[C@H](O)C[C@@]13COC(=O)C1=CCC[C@@H]32 | > 128 | > 128 | > 128 | > 128 | > 128 | > 128 | > 128 | > 128 | > 128 mg/L | > 128 mg/L | > 128 mg/L | > 128 mg/L | 342 (≈ 128 µg/mL) | 342 µM | > 128 mg/L | 342 µM | inactive | inactive | inactive | inactive | Activity (Candida albicans): inactive; Activity (Nakaseomyces glabratus): inactive
O=C1OCC=C1[C@H]1CCc2ccc3c(c2C1)[C@H](c1ccoc1)OC3=O | > 128 | > 128 | > 128 | > 128 | > 128 | > 128 | > 128 | > 128 | > 128 mg/L | > 128 mg/L | > 128 mg/L | > 128 mg/L | 381 (≈ 128 µg/mL) | 381 µM | 381 µM | 381 µM | inactive | inactive | inactive | inactive | Activity (Candida albicans): inactive; Activity (Nakaseomyces glabratus): inactive
C[C@]12C[C@H](c3ccoc3)OC(=O)[C@@H]1[C@H](O)C[C@@]13COC(=O)C1=CC=C[C@H]32 |  |  |  |  |  |  |  |  |  |  |  |  |  |  |  |  |  |  |  |  | IC50 [17]: 53.5 mg/L (≈ 150 µM)
C[C@]12C[C@H](c3ccoc3)OC(=O)[C@@]1(O)[C@@H](O)C[C@@]13COC(=O)C1=CC[C@@H](O)[C@@H]32 |  |  |  |  |  |  |  |  |  |  |  |  |  |  |  |  |  |  |  |  | IC50 [18]: 113.2 mg/L (≈ 290 µM); IC50 [17]: 238.1 mg/L (≈ 610 µM)
C[C@@]12/C=C/C=C\C3=C(COC3=O)C[C@@H](O)[C@H]1C(=O)O[C@@H](c1ccoc1)C2 | > 128 | > 128 | > 128 | > 128 | > 128 | > 128 | > 128 | > 128 | 180 µM | 89.9 µM | 180 µM | 89.9 µM | 89.9 (≈ 32 µg/mL) | 180 µM | 180 µM | 89.9 µM | inactive | inactive | inactive | inactive | Activity (Candida albicans): inactive; Activity (Nakaseomyces glabratus): inactive
